Test results reported in ChEMBL document CHEMBL4680120, “Novel anti-Alzheimer phenol-lipoyl hybrids: Synthesis, physico-chemical characterization, and biological evaluation” (Eur J Med Chem, 2020).
In brackets after ≈: the same amount, converted by molar mass. Activity calls are given as the source filed them. The rule behind the calls is not given here.

Assays:
[1] = Stability in simulated intestinal fluid at pH 6.8 assessed as relative difference measured after 60 mins in presence of pancreatin by HPLC analysis; type: ADME; details: simulated gi fluid, pH 6.8, 1 h
How it was run: (§1)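 Incubation in simulated gastric fluid (pH 1.2, pepsin) or simulated intestinal fluid (pH 6.8, pancreatin). Aliquots deproteinized with ice-cold acetonitrile, centrifuged at 4°C and 12000 rpm for 10 min, filtered, analyzed by HPLC. RD% = (Ci − Cf)/Ci × 100. Stable if RD < 5%. Means of three experiments.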

[2] = Stability in simulated intestinal fluid at pH 6.8 assessed as relative difference measured after 120 mins in presence of pancreatin by HPLC analysis; type: ADME; details: simulated gi fluid, pH 6.8, 2 h; how it was run: as §1
[3] = Stability in simulated intestinal fluid at pH 6.8 assessed as relative difference measured after 30 mins in presence of pancreatin by HPLC analysis; type: ADME; details: simulated gi fluid, pH 6.8, 0.5 h; how it was run: as §1
Erythrocyte [4] = assay: Cytoprotective activity against H2O2-induced oxidative damage in human RBC assessed as restoration of antioxidant activity measured after 72 hrs by TAC assay; type: functional, cell-based
[5] = Stability in simulated gastric fluid at pH 1.2 assessed as relative difference measured after 15 mins in presence of pepsin by HPLC analysis; type: ADME; details: isolated protein, pH 1.2, 0.25 h; how it was run: as §1
SH-SY5Y [6] = assay: Neuroprotective activity against amyloid beta (1 to 42)-induced apoptosis in human SH-SY5Y cells assessed as decrease in DNA condensation at IC50 measured after 48 hrs by Hoechst 33258 staining based fluorescence microscopic assay; type: functional, cell-based
How it was run: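 Differentiated SH-SY5Y cells, 4×10^4 per well, exposed 48 h to Aβ1-42 (20 μM) with or without hybrid. Fixed in 4% paraformaldehyde for 30 min, stained with Hoechst 33258 for 15 min. Nuclear chromatin condensation and DNA fragmentation scored by fluorescence microscopy at ×200.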

[7] = Stability in simulated intestinal fluid at pH 6.8 assessed as relative difference measured after 180 mins in presence of pancreatin by HPLC analysis; type: ADME; details: simulated gi fluid, pH 6.8, 3 h; how it was run: as §1
[8] = Half life in human plasma by HPLC analysis; type: ADME, cell-free
How it was run: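 Compound stock added to human plasma pre-warmed to 37°C and diluted with 0.02 M phosphate buffer (pH 7.4) to 80% plasma. 100 μL samples taken over time, quenched with 200 μL cold acetonitrile, centrifuged, and supernatant analyzed by HPLC. t½ and kobs are means of three experiments.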

SH-SY5Y [9] = assay: Neuroprotective activity against amyloid beta (1 to 42)-induced toxicity in human SH-SY5Y cells assessed as decrease in EGFR mRNA expression at IC50 measured after 48 hrs by SYBR green dye based RT-qPCR analysis; type: functional, cell-based
How it was run: (§2)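 Differentiated SH-SY5Y cells in 6-well plates treated 48 h with Aβ1-42 (20 μM) with or without hybrid. mRNA of AD-related genes measured by RT-qPCR, normalized to β-actin. Expressed as fold change versus untreated cells. Triplicate experiments.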

[10] = Stability in simulated intestinal fluid at pH 6.8 assessed as relative difference measured after 15 mins in presence of pancreatin by HPLC analysis; type: ADME; details: simulated gi fluid, pH 6.8, 0.25 h; how it was run: as §1
[11] = Solubility of compound in water by HPLC analysis; type: physicochemical
SH-SY5Y [12] = assay: Neuroprotective activity against amyloid beta (1 to 42)-induced toxicity in human SH-SY5Y cells assessed as increase in cell viability at 1 to 250 mg/l measured after 48 hrs by LDH release assay; type: functional, cell-based; details: dose 1-250 mg/L
How it was run: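 SH-SY5Y cells grown in DMEM/F12 with 10% FBS and differentiated with retinoic acid (10 μM), seeded at 1×10^4 per well and cultured 24 h. Cells were given hybrids at 1–250 mg/L with or without Aβ1-42 (20 μM) for 48 h. MTT (5 mg/mL) added for 4 h at 37°C, DMSO solubilization, read at 570/630 nm. LDH read at 450 nm. Five independent experiments.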

SH-SY5Y [13] = assay: Neuroprotective activity against amyloid beta (1 to 42)-induced toxicity in human SH-SY5Y cells assessed as decrease in BACE1 mRNA expression at IC50 measured after 48 hrs by SYBR green dye based RT-qPCR analysis; type: functional, cell-based; how it was run: as §2
SH-SY5Y [14] = assay: Neuroprotective activity against amyloid beta (1 to 42)-induced toxicity in human SH-SY5Y cells assessed as decrease in APP mRNA expression at IC50 measured after 48 hrs by SYBR green dye based RT-qPCR analysis; type: functional, cell-based; how it was run: as §2
Erythrocyte [15] = assay: Antioxidant activity in human RBC assessed as increase in total antioxidant capacity level up to 400 ug/ml measured after 72 hrs relative to control; type: functional; details: dose microg/ml <=400
[16] = Stability in simulated intestinal fluid at pH 6.8 assessed as hydrolysis measured immediately in presence of pancreatin by HPLC analysis; type: ADME; details: simulated gi fluid; how it was run: as §1
Erythrocyte [17] = assay: Cytoprotective activity against H2O2-induced oxidative damage in human RBC assessed as restoration of antioxidant activity at 50 to 100 uM measured after 72 hrs by TAC assay relative to control; type: functional; details: dose 50-100 µM

SMILES | fold change (FC) [1] | fold change (FC) [2] | fold change (FC) [3] | Activity (Erythrocyte [4]) | fold change (FC) [5] | Activity (SH-SY5Y [6]) | fold change (FC) [7] | half-life [8] | Activity (SH-SY5Y [9]) | fold change (FC) [10] | solubility [11] | Activity (SH-SY5Y [12]) | Activity (SH-SY5Y [13]) | Activity (SH-SY5Y [14]) | Activity (Erythrocyte [15]) | Stabilty [16] | Activity (Erythrocyte [17])
COc1cc(/C=C/C(=O)NCCCNC(=O)CCCCC2CCSS2)ccc1O (stereo unspecified) | 1.04% | 2.5% | 0.86% | Dose-dependent effect | 0.36% | Active | 3.46% | 72.4 h | Active | 0.54% | 49 µg/mL (≈ 112 µM) | Active | Active | Active | 6.7% |  | 
O=C(CCCCC1CCSS1)NCCCCCOC(=O)Cc1ccc(O)c(O)c1 (stereo unspecified) |  |  |  | Dose-dependent effect | 35.42% | Active |  | 0.03 h | Active |  |  | Active | Active | Active | 32.3% | Unstable | 79.2%
